From PubChem
Most compounds without a hit are left out; they make up all but 3.2% or so of the library.
Mcl1-Bid inh = disrupts binding of human Mcl-1 to Bid peptide. Q07820. TR-FRET Mcl-1/Bid-Dy647 peptide binding, 1536-well. actives 0.97% (n = 220,000). inhibition, % at 21.7 µM;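 active = compounds that cut the binding signal by more than half at the single screening dose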;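 also: His-tagged Mcl-1 with europium anti-His antibody binding Bid BH3 peptide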
Mcl-1 Bim block = human Bim-Mcl-1 interaction inhibition; Bead-based flow cytometry, Bim peptide-Mcl-1 binding; Q07820; AID 1009; inhibition, % at 10 µM; actives 0.1% (n = 190,000); in the data active = inhibition above about 40%
14-3-3 Bad PPI = disrupts binding of bovine 14-3-3 zeta to phospho-Bad peptide | P63103 | actives 0.71% (n = 220,000) | inhibition, % at 21.7 µM | TR-FRET 14-3-3zeta/Dy647-pBad peptide displacement, 1 h | AID 781;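 active = inhibition above about 70%, limit read from the data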
Hck-Nef inh = blocks Nef-activated human Hck kinase. P08631. Recombinant Hck-YEEI plus Nef, Z-Lyte FRET kinase assay. inhibition, % at 20 µM. actives 0.68% (n = 220,000). AID 463187;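 active = Hck-Nef kinase inhibition above about 50%, limit read from the data; inactive = inhibition below that limit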
Target sequence (P08631 whole entry, looked up): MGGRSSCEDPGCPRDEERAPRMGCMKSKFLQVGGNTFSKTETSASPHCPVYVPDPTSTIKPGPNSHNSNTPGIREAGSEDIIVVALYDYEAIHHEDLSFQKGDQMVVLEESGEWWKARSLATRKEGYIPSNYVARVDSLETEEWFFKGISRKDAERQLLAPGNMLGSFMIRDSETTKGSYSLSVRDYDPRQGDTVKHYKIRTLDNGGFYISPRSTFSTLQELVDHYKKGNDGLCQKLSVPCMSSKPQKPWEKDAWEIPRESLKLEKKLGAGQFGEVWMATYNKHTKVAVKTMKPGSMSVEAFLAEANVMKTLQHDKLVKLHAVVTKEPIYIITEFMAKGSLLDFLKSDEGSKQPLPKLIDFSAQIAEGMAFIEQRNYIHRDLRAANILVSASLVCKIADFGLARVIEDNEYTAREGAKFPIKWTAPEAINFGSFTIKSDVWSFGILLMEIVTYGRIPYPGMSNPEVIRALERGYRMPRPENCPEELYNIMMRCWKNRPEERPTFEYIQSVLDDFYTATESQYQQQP
Biofilm kill mix = mixture kills Candida albicans biofilm cells. C. albicans biofilm persisters + clotrimazole, fluorescence viability; primary screen in compound mixtures of four per well. inhibition, % at 7.6 µM. actives 0.02% (n = 120,000). AID 1242;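 active = inhibition above 30.3% in the primary screen of four-compound pools, then above 30% when the compound was retested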;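 also: compounds exposed to preformed 24 h biofilms for 48 h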
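Incubation: 24 h biofilm formation, then 48 h compound exposure, 37 °C | Material: C. albicans biofilms | Buffer or medium: RPMI/MOPS medium, pH 7.0 | Measured by: 2-h Alamar Blue fluorescence, 535/590 nm excitation/emission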
Mcl1 Noxa PPI = disrupts binding of human Mcl-1 to Noxa peptide; inhibition, % at 21.7 µM; actives 1.5% (n = 220,000); Q07820; AID 1022; TR-FRET Mcl-1/Noxa peptide binding, 2 h;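 active = compounds that cut the protein-peptide binding signal by more than 50% relative to plate controls in a single-dose test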;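 also: His-tagged Mcl-1 with rhodamine Noxa BH3 peptide and terbium anti-His antibody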
Each line names hits and unclear results; the compound was inactive in the other large screens; [ ] = remark or other dose.

Cc1nccn1CC(O)COC1CCCCC1 (stereo not drawn)	Mcl1-Bid inh 62.1 (no result: Biofilm kill mix)
COc1ccc2c(c1)O[C@H](c1ccc3c(c1)OCO3)[C@@H](OC(=O)N[C@H](C)C1CCCCC1)C2=O	14-3-3 Bad PPI 92
COc1ccc(CNc2ccccc2SC)cc1OC	14-3-3 Bad PPI 74 (no result: Biofilm kill mix)
COCCN1C(=O)/C(=C/c2ccc(OCc3ccc(C(=O)O)cc3)c(OC)c2)SC1=Nc1ccccc1	Mcl1 Noxa PPI 64
CCCc1nc2oc3cc(OC)ccc3c(=O)c2c(=O)n1CCc1ccccc1	Mcl1-Bid inh 69 (no result: Mcl-1 Bim block)
O=C(CN1CCN(Cc2ccccc2)C1=O)NCc1ccc(Cl)cc1	none (no result: Biofilm kill mix)
NC(=S)n1[nH]c(-c2ccc([N+](=O)[O-])cc2)c(N=Nc2ccc(O)cc2)c1=O	Mcl1-Bid inh 65.5, Mcl1 Noxa PPI 72.9 (no result: Biofilm kill mix)
CC(C)NC(=O)c1onc(CSc2cccc3ccccc23)c1C(=O)O	none (no result: Biofilm kill mix)
COC(=O)/C(=N/Nc1ccccc1)N1CCCc2ccccc21	Mcl1-Bid inh 94.7
COc1ccc(CN2CCOCC2)c(C)c1C	14-3-3 Bad PPI 70.6 (no result: Biofilm kill mix)
C#CCOCCOCCOCCNc1nc(N2CCN(C(=O)[C@H]([C@@H](C)CC)n3cc([C@@H](N)CO)nn3)CC2)nc(N2CCN(C(=O)[C@H]([C@@H](C)CC)n3cc([C@@H](N)CO)nn3)CC2)n1	none (no result: Mcl-1 Bim block)
COc1cc(C(=O)Nc2nc3ccc4nc(C)sc4c3s2)cc(OC)c1OC	none (no result: Biofilm kill mix)
COc1ccccc1NC(c1cccnc1)c1ccc2cccnc2c1O (stereo not drawn)	Mcl1 Noxa PPI 51
C/C(NCc1ccccc1)=C(\C#N)C(=O)NCc1ccccc1	none (no result: Biofilm kill mix)
COc1cccc(OC)c1C(=O)OCC(=O)Nc1ccc(OC(F)(F)F)cc1	none (no result: Biofilm kill mix)
C=CCc1ccccc1OCC(O)CN(C(C)C)C(C)C (stereo not drawn)	14-3-3 Bad PPI 71.2 (no result: Biofilm kill mix)
Cc1nc(N2CCCCC2)sc1C(=O)c1ccc(Cl)c([N+](=O)[O-])c1	none
Cc1nn2c(Nc3ccccc3)c3c(nc2c1-c1ccccc1)CCC3	14-3-3 Bad PPI 82
COc1ccc(C2=NOC(CNC(=O)c3ccccc3Br)C2)c(OC)c1 (stereo not drawn)	none (no result: Mcl-1 Bim block)
CCOc1ccccc1N1CCN(C(=O)CCCc2nc3ccccc3s2)CC1	none
Cc1ccc2sc(NNC(=O)c3cc(=O)c4ccccc4o3)nc2c1C	Mcl1 Noxa PPI 66
O=c1oc(-c2ccccc2)nc2sc3c(c12)CCC3	Mcl1 Noxa PPI 60
Cc1nccn1CC(O)COc1ccccc1 (stereo not drawn)	none
O=C(NCc1ccncc1)C(=O)Nc1nc(C23CC4CC(CC(C4)C2)C3)cs1	none
COc1ccc(CN=C2NC(=O)CC(C(=O)Nc3ccc(F)cc3)S2)cc1 (stereo not drawn)	14-3-3 Bad PPI 86[fluorescence artefact?]
O=C(/C=C/c1cccs1)Nc1nc(-c2ccccc2)cs1	none (no result: Biofilm kill mix)
CCc1nnc(NS(=O)(=O)c2ccc(NC(=S)NC(=O)/C=C/c3ccc([N+](=O)[O-])cc3)cc2)s1	none (no result: Mcl-1 Bim block)
CC(C)CC1NC(=O)N(CC(=O)Nc2ccc3c(c2)CCC3)C1=O (stereo not drawn)	none
COc1cc(/C=N/NC(=O)c2ccccc2)ccc1O	none
CCN1CCc2c(OCc3ccc(C(=O)OC)o3)cccc2C1=O	Mcl1-Bid inh 91.8
CCC(C)[C@H](NC(=O)Nc1ccccc1F)C(=O)O (stereo partly drawn)	Mcl1-Bid inh 85.3 (no result: Mcl-1 Bim block)
O=C(CCc1ccccc1)Nc1ccc(N2CCOCC2)cc1	Mcl1 Noxa PPI 52.6
S=C(NC1CCCCC1)N1CCn2cccc2C1c1cccnc1 (stereo not drawn)	Mcl1 Noxa PPI 63.5
O=C(Nc1ccc(F)cc1)Nc1ccc(Oc2ncnc3cc(Cl)ccc23)nc1	Mcl1-Bid inh 91.9 (no result: Mcl-1 Bim block)
CCOC1=C/C(=C/c2c(N)n3oc(C)cc3nc2=O)C=CC1=O	none
CCc1nnc(NC(=O)CSc2nnc(-c3ccoc3C)n2-c2cccc(C)c2)s1	none (no result: Biofilm kill mix)
CN(C)c1ccnc2sc(C(=O)c3ccc(Br)cc3)c(N)c12	none
N#C/C(=C/c1ccc(-c2ccc(S(N)(=O)=O)cc2)o1)c1nc2ccccc2s1	Mcl1-Bid inh 53
CCOC(=O)c1c(C)[nH]c(C(=O)COC(=O)c2ccc(O)cc2)c1C	14-3-3 Bad PPI 82 (no result: Mcl-1 Bim block)
CCc1cc2ccc(C)cc2nc1SCC(=O)Nc1cc(C)on1	none
O=C(Cc1csc(Nc2nc(=S)[nH]c3ccccc23)n1)NCc1ccc(Cl)cc1	Mcl1-Bid inh 55.8 (no result: Biofilm kill mix)
